Calls of active or inactive are those of the source. The calls are words filed in the database; no cut-off is given here.
Experiments:
Melanocortin receptor 3 [1] = target: Melanocortin receptor 3 (Homo sapiens, UniProt P41968); assay: Displacement of [125I]NDPMSH from human MC3R expressed in HEK293 cells; format: cell-based
Melanocortin receptor 4 [2] = target: Melanocortin receptor 4 (Homo sapiens, UniProt P32245); assay: Antagonist activity at human MC4R expressed in HEK293 cells assessed as inhibition of alpha-MSH-stimulated cAMP production; format: functional, cell-based
[3] = target: Melanocyte-stimulating hormone receptor (Homo sapiens, UniProt Q01726); assay: Displacement of [125I]NDPMSH from human MC1R expressed in HEK293 cells at 10 uM; format: cell-based
[4] = Distribution coefficient, log D by shake flask method; format: physicochemical; conditions: octanol/water
Outline: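 LogD measured by the shake-flask method; described elsewhere in the paper as lipophilicity at pH 7.4.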

[5] = Clearance in CD1 mouse at 5 mg/kg, iv; format: ADME, organism-based; set-up: dose 5 mg/kg, route intravenous; conditions: in vivo
Outline: (§1)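 CD-1 mice, three animals, dosed i.v. at 5 mg/kg and by oral gavage at 10 mg/kg. Plasma CL, Vd, t1/2, Cmax, Tmax, oral AUC and F% were derived. Brain concentrations and brain/plasma ratios at 1 and 4 h were taken from the i.v. dosing.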

[6] = Volume of distribution in CD1 mouse at 5 mg/kg, iv; format: ADME, organism-based; set-up: dose 5 mg/kg, route intravenous; conditions: in vivo
Outline: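 CD-1 mice, three animals per route; single i.v. dose at 5 mg/kg and oral gavage at 10 mg/kg. Plasma PK parameters derived; brain concentrations and brain/plasma ratios taken from the i.v. dosing at 1 and 4 h.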

[7] = Half life in CD1 mouse at 5 mg/kg, iv; format: ADME, organism-based; set-up: dose 5 mg/kg, route intravenous; conditions: in vivo; outline: as §1
[8] = Drug level in CD1 mouse brain at 5 mg/kg, iv after 1 hr; format: ADME, organism-based; set-up: dose 5 mg/kg, route intravenous; conditions: read-out: Drug uptake; outline: as §1
[9] = Cmax in CD1 mouse at 10 mg/kg, po after 6 hrs; format: ADME, organism-based; set-up: dose 10 mg/kg, route oral; conditions: in vivo; outline: as §1
[10] = AUC in CD1 mouse at 10 mg/kg, po; format: ADME, organism-based; set-up: dose 10 mg/kg, route oral; conditions: plasma; outline: as §1
[11] = Bioavailability in CD1 mouse at 10 mg/kg, po; format: ADME, organism-based; conditions: in vivo; outline: as §1
[12] = Drug level in CD1 mouse brain at 5 mg/kg, iv after 4 hrs; format: ADME, organism-based; set-up: dose 5 mg/kg, route intravenous; conditions: read-out: Drug uptake; outline: as §1
[13] = Ratio of drug level in brain to plasma in CD1 mouse at 5 mg/kg, iv after 4 hrs; format: ADME, organism-based; set-up: dose 5 mg/kg, route intravenous; conditions: brain and plasma, read-out: BPR
[14] = Tmax in Sprague-Dawley rat at 5 mg/kg, iv and 10 mg/kg, po; format: ADME, organism-based; conditions: in vivo
Outline: (§2)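 Sprague–Dawley rats, three animals per route; i.v. dose 5 mg/kg and oral 10 mg/kg. Brain concentrations and brain/plasma ratios taken from the oral dosing at 1 and 4 h post-dose.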

[15] = Cmax in Sprague-Dawley rat at 10 mg/kg, po; format: ADME, organism-based; set-up: dose 10 mg/kg, route oral; conditions: in vivo
[16] = AUC in Sprague-Dawley rat at 10 mg/kg, po; format: ADME, organism-based; set-up: dose 10 mg/kg, route oral; conditions: plasma
[17] = Drug level in Sprague-Dawley rat brain at 10 mg/kg, po after 4 hrs; format: ADME, organism-based; set-up: dose 10 mg/kg, route oral; conditions: read-out: Drug uptake
[18] = Ratio of drug level in brain to plasma in Sprague-Dawley rat at 10 mg/kg, po after 1 hr; format: ADME, organism-based; set-up: dose 10 mg/kg, route oral; conditions: brain and plasma, read-out: BPR; outline: as §2
[19] = Half life in dog at 5 mg/kg, iv; format: ADME, organism-based, Canis lupus familiaris; set-up: dose 5 mg/kg, route intravenous; conditions: in vivo
[20] = AUC in dog at 5 mg/kg, iv; format: ADME, organism-based, Canis lupus familiaris; set-up: dose 5 mg/kg, route intravenous; conditions: plasma
[21] = Tmax in dog at 10 mg/kg, po; format: ADME, organism-based, Canis lupus familiaris; set-up: dose 10 mg/kg, route oral; conditions: in vivo
[22] = Clearance in monkey at 5 mg/kg, iv; format: ADME, organism-based, Macaca mulatta; set-up: dose 5 mg/kg, route intravenous; conditions: rhesus monkey, in vivo
[23] = Volume of distribution in monkey at 5 mg/kg, iv; format: ADME, organism-based, Macaca mulatta; set-up: dose 5 mg/kg, route intravenous; conditions: rhesus monkey, in vivo
Mus musculus [24] = assay: Increase in food intake in Lewis lung carcinoma bearing C57BL/6J mouse at 9 mg/kg, ip bid after 4 days; format: functional, organism-based; set-up: dose 9 mg/kg
Outline: (§3)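 Male C57BL/6J mice inoculated with Lewis lung carcinoma cells. From day 11 after inoculation, mice were dosed i.p. twice daily at 3 or 9 mg/kg for 4 days and compared with vehicle-treated tumor-bearing controls. Food intake and body weight were recorded; lean body mass was measured by DEXA.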

[25] = Cmax in monkey at 10 mg/kg, po; format: ADME, organism-based, Macaca mulatta; set-up: dose 10 mg/kg, route oral; conditions: rhesus monkey, in vivo
[26] = Tmax in monkey at 10 mg/kg, po; format: ADME, organism-based, Macaca mulatta; set-up: dose 10 mg/kg, route oral; conditions: rhesus monkey, in vivo
[27] = AUC in monkey at 10 mg/kg, po; format: ADME, organism-based, Macaca mulatta; set-up: dose 10 mg/kg, route oral; conditions: rhesus monkey, plasma
Mus musculus [28] = assay: Increase in body weight in Lewis lung carcinoma bearing C57BL/6J mouse at 3 mg/kg, ip bid after 4 days; format: functional, organism-based; set-up: dose 3 mg/kg; outline: as §3
Mus musculus [29] = assay: Increase in body weight in Lewis lung carcinoma bearing C57BL/6J mouse at 9 mg/kg, ip bid after 4 days; format: functional, organism-based; set-up: dose 9 mg/kg; outline: as §3
Mus musculus [30] = assay: Increase in lean body mass in Lewis lung carcinoma bearing C57BL/6J mouse at 9 mg/kg, ip bid after 4 days; format: functional; conditions: route intraperitoneal; outline: as §3
Melanocortin receptor 4 [31] = target: Melanocortin receptor 4 (Mus musculus, UniProt P56450); assay: Binding affinity to mouse MC4R
Melanocortin receptor 3 [32] = target: Melanocortin receptor 3 (Mus musculus, UniProt P33033); assay: Binding affinity to mouse MC3R
[33] = Cmax in CD1 mouse at 10 mg/kg, ip; format: ADME, organism-based; set-up: dose 10 mg/kg, route intraperitoneal; conditions: in vivo
Outline: (§4)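 CD-1 mice, single intraperitoneal dose of 10 mg/kg, n = 3. Plasma concentration followed over time, giving Cmax, Tmax and AUC.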

[34] = Tmax in CD1 mouse at 10 mg/kg, ip; format: ADME, organism-based; set-up: dose 10 mg/kg, route intraperitoneal; conditions: in vivo
[35] = AUC in CD1 mouse at 10 mg/kg, ip; format: ADME, organism-based; set-up: dose 10 mg/kg, route intraperitoneal; conditions: plasma; outline: as §4
[36] = Plasma concentration in CD1 mouse at 10 mg/kg, ip after 8 hrs; format: ADME, organism-based; set-up: dose 10 mg/kg, route intraperitoneal
[37] = target: Growth hormone secretagogue receptor type 1 (Homo sapiens, UniProt Q92847); assay: Agonist activity at GHSR; format: functional
Cytochrome P450 1A2 = target: T1, Cytochrome P450 1A2 (Homo sapiens, UniProt P05177); assay: Inhibition of CYP1A2; format: ADME
T1 sequence (P05177 whole entry): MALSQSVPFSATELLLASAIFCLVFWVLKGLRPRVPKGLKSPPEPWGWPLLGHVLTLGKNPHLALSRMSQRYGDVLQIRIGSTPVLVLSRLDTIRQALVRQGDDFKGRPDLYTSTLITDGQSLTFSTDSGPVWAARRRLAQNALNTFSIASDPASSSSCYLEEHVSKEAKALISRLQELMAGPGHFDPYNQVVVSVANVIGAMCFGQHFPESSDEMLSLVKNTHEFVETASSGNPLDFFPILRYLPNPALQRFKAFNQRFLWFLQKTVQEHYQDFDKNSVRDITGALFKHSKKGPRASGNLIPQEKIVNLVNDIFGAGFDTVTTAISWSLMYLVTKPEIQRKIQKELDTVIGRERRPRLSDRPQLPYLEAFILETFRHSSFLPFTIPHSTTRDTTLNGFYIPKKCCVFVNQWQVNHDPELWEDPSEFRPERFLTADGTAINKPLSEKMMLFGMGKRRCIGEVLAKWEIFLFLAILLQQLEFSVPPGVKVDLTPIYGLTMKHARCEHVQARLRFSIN

Cytochrome P450 3A4 = Cytochrome P450 3A4 (Homo sapiens, UniProt P08684); assay: Inhibition of CYP3A4; format: ADME
Cytochrome P450 2D6 = Cytochrome P450 2D6 (Homo sapiens, UniProt P10635); assay: Inhibition of CYP2D6; format: ADME
Cytochrome P450 2C9 = Cytochrome P450 2C9 (Homo sapiens, UniProt P11712); assay: Inhibition of CYP2C9; format: ADME
Cytochrome P450 2C19 = Cytochrome P450 2C19 (Homo sapiens, UniProt P33261); assay: Inhibition of CYP2C19; format: ADME
Cytochrome P450 2C19, sequence (P33261 whole entry): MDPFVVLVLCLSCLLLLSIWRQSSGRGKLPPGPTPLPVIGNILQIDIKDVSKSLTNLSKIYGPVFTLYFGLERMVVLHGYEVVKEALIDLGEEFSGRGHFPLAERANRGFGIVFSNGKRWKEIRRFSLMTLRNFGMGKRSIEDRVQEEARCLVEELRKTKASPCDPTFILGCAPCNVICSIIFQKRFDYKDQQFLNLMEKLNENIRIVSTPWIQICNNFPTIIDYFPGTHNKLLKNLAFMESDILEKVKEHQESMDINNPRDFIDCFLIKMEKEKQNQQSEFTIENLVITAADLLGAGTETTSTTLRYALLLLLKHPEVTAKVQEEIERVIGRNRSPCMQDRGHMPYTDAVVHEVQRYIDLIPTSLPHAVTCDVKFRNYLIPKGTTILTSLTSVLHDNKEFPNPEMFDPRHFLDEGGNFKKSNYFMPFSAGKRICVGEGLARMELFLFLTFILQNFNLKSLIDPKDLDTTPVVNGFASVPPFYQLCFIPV

Growth hormone secretagogue receptor type 1, sequence (Q92847 whole entry): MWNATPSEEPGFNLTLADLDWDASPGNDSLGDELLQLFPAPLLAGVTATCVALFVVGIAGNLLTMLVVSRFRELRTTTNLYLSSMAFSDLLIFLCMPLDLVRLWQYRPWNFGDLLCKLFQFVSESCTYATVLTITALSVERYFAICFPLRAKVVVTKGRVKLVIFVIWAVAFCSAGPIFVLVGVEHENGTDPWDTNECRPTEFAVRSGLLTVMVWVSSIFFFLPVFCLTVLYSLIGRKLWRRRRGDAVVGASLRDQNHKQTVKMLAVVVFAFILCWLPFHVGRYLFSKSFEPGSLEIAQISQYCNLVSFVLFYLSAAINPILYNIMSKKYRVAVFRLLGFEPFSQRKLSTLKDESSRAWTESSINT
Melanocortin receptor 4 (Mus musculus, UniProt P56450), sequence (P56450 whole entry): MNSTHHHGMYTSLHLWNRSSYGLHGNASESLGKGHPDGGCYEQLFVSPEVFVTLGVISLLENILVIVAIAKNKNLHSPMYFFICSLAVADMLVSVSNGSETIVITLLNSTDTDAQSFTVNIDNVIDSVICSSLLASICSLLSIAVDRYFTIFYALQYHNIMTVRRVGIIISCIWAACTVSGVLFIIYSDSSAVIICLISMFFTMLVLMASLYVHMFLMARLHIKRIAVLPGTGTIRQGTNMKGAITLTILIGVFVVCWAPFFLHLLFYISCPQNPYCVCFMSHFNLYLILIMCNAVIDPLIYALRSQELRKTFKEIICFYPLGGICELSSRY
Melanocortin receptor 3 (Mus musculus, UniProt P33033), sequence (P33033 whole entry): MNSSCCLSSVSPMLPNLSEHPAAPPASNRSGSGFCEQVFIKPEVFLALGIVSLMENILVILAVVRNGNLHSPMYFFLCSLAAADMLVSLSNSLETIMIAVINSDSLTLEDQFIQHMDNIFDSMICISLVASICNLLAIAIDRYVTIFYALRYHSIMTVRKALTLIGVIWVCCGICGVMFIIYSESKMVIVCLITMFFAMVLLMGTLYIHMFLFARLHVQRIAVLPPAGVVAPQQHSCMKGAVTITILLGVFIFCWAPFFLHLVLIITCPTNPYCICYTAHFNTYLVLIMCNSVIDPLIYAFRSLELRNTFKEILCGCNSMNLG
Cytochrome P450 2C9, sequence (P11712 whole entry): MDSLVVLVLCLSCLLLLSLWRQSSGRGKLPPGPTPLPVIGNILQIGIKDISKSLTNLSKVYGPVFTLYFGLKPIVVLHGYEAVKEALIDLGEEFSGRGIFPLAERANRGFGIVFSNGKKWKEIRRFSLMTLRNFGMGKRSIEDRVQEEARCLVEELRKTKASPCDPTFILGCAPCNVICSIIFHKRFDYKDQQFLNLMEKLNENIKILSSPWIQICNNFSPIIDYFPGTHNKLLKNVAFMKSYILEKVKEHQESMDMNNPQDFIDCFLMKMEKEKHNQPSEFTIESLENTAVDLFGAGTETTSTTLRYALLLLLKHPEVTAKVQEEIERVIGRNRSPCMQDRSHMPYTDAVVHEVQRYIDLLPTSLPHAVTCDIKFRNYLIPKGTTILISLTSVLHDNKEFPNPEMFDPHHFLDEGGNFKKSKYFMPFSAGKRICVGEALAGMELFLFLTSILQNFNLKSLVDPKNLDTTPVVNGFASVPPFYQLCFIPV
Cytochrome P450 3A4, sequence (P08684 whole entry): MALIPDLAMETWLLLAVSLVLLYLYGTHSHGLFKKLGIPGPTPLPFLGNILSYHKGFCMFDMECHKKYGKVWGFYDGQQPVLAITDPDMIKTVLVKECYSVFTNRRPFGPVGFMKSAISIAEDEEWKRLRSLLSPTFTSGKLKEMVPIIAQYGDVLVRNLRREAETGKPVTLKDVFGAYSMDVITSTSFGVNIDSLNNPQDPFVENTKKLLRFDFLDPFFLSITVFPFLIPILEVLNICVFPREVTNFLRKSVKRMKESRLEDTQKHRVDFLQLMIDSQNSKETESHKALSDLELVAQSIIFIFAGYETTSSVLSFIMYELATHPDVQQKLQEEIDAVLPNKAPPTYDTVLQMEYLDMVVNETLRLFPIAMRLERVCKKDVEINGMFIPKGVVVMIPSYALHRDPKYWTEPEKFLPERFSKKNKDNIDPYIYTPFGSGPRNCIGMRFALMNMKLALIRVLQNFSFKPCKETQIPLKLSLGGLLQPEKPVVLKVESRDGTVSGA
Melanocortin receptor 4 (Homo sapiens, UniProt P32245), sequence (P32245 whole entry): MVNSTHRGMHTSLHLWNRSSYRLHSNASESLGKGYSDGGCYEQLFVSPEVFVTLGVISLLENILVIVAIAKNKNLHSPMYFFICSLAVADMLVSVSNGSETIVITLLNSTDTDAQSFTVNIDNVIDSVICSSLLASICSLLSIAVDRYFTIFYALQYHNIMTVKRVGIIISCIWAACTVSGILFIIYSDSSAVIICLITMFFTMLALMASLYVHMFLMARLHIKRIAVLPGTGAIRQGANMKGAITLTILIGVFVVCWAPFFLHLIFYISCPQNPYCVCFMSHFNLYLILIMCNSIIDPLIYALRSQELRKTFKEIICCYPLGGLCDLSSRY
Cytochrome P450 2D6, sequence (P10635 whole entry): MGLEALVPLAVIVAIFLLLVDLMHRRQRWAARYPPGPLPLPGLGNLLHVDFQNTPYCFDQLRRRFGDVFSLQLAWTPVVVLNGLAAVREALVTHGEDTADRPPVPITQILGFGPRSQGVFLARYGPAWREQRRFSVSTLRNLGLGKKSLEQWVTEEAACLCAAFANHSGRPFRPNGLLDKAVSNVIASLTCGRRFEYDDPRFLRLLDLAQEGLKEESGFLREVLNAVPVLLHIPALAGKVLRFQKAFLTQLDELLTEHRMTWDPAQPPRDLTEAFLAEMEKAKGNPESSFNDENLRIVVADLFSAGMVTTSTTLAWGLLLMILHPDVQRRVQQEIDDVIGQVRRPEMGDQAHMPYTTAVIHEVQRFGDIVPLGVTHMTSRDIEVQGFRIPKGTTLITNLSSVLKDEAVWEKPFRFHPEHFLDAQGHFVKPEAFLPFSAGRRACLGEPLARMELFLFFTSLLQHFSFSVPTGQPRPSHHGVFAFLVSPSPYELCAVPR
Melanocyte-stimulating hormone receptor, sequence (Q01726 whole entry, looked up): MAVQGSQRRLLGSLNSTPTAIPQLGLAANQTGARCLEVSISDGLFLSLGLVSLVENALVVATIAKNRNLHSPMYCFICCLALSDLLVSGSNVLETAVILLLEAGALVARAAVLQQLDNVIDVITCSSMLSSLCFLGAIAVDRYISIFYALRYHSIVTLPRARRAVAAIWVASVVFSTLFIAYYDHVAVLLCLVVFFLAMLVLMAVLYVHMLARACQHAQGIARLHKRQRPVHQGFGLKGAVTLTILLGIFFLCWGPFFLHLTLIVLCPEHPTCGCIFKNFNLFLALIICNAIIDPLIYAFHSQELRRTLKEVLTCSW
Melanocortin receptor 3 (Homo sapiens, UniProt P41968), sequence (P41968 whole entry): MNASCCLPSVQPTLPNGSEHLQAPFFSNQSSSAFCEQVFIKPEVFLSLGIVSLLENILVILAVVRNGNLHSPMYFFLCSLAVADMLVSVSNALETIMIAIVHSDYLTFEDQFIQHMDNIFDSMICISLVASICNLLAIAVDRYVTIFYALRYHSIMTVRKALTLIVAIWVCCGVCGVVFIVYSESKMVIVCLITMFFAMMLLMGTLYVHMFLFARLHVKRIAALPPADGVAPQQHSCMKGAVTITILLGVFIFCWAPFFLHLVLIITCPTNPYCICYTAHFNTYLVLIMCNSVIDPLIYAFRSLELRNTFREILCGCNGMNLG

## CC(C)C[C@H](NC(=O)CCN(C)C)c1cc(Cl)ccc1N1CCN(C(=O)[C@H](C)Cc2ccc(Cl)cc2)CC1
Melanocortin receptor 3 [1]
  Ki: 710 nM
Melanocortin receptor 4 [2]
  IC50: 930 nM
[3]
  Activity: 20%
[4]
  logD: 3.9
[5]
  clearance: 36 mL/min/kg
[6]
  Vd: 11 L/kg
[7]
  half-life: 3.5 h
[8]
  concentration at 1 h: 800 ng/g
[9]
  Cmax: 132 ng/mL
[10]
  AUC: 1160 ng·h/mL
[11]
  bioavailability: 23%
[12]
  concentration at 4 h: 177 ng/g
[13]
  Kp at 4 h: 2.2
[14]
  Tmax: 6 h
[15]
  Cmax: 163 ng/mL
[16]
  AUC: 1870 ng·h/mL
[17]
  concentration at 4 h: 27 ng/g
[18]
  Kp at 1 h: 0.1
[19]
  half-life: 4.7 h
[20]
  AUC: 2510 ng·h/mL
[21]
  Tmax: 1 h
[22]
  clearance: 24.3 mL/min/kg
[23]
  Vd: 8.5 L/kg
Mus musculus [24]
  Activity: Active
[25]
  Cmax: 108 ng/mL
[26]
  Tmax: 2.7 h
[27]
  AUC: 1070 ng·h/mL
Mus musculus [28]
  Activity: Active
Mus musculus [29]
  Activity: Active
Mus musculus [30]
  Activity: 15%
Melanocortin receptor 4 [31]
  Ki: 18 nM
Melanocortin receptor 3 [32]
  Ki: 340 nM
[33]
  Cmax: 1520 ng/mL
[34]
  Tmax: 0.3 h
[35]
  AUC: 3070 ng·h/mL
[36]
  concentration at 8 h: 100 ng/mL
[37]
  EC50: 720 nM
  Intrinsic activity: 47%
Cytochrome P450 1A2
  IC50: > 10000 nM
Cytochrome P450 3A4
  IC50: > 10000 nM
Cytochrome P450 2D6
  IC50: > 10000 nM
Cytochrome P450 2C9
  IC50: > 10000 nM
Cytochrome P450 2C19
  IC50: > 10000 nM
